We go through 4 compounds from ChEMBL document CHEMBL1123476, “Synthesis of congeners and prodrugs of the benzene maleimide photoadduct mitindomide as potential antitumor agents. 2” (J Med Chem, 1986).

Data set [1] deals with P388. Briefly: Antitumor activity in P-388 lymphocytic leukemia system and the difference in body weight calculated at 100 mg/kg dose levels per injection. The format is functional, Mus musculus.
Data set [2] deals with P388. Briefly: Compound was tested for antitumor activity in P-388 lymphocytic leukemia system at 200 mg/kg dose levels per injection; 0/6. It is filed as functional, Mus musculus. Put shortly:
(§1)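 P-388 leukemia in animals, Q01D×09 schedule: dose given daily for 9 days, in mg/kg per injection. Read-outs are survivors on day 4 (live/total animals), body-weight difference test minus control (g), and % T/C (median lifetime of treated ÷ median lifetime of controls × 100). Some compounds were tested in independent runs at different times.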

Data set [3] has as its system P388. Put plainly: (§2) Antitumor activity in P-388 lymphocytic leukemia system at 50 mg/kg dose levels per injection. It is filed as functional, Mus musculus. Put shortly:
(§3)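 P-388 leukemia in vivo, dosed Q01D×09 (one injection daily for 9 days, mg/kg per injection). Activity is %T/C, the median lifetime of treated animals divided by that of controls, ×100. Live animals on day 4 were counted against the total (survivors day 4). Repeat tests were done independently at different times.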

Data set [4] has as its system P388. Put plainly: Compound was tested for antitumor activity in P-388 lymphocytic leukemia system at 12.5 mg/kg dose levels per injection. It is filed as functional, Mus musculus. Put shortly:
as §3

In data set [5] the test system is P388. Put plainly: Compound was tested for antitumor activity in P-388 lymphocytic leukemia system at 12.5 mg/kg dose levels per injection; 6/6. The format is functional, Mus musculus. The method in brief:
as §1

In data set [6] the test system is P388. Briefly: Antitumor activity in P-388 lymphocytic leukemia system and the difference in body weight was calculated at 50 mg/kg dose levels per injection. It is filed as functional, Mus musculus. As to conditions: 50 mg/kg.
Data set [7] can be described thus: Solubility was determined. It is filed as physicochemical.
The subject of data set [8] is P388. Put plainly: Compound was tested for antitumor activity in P-388 lymphocytic leukemia system at 100 mg/kg dose levels per injection; 3/6. It is filed as functional, Mus musculus. Put shortly: as §1
Data set [9] has as its system P388. Briefly: Antitumor activity in P-388 lymphocytic leukemia system and the difference in body weight was calculated at 25 mg/kg dose levels per injection. Particulars: 25 mg/kg. The format is functional, Mus musculus.
Data set [10] deals with P388. Briefly: Compound was tested for antitumor activity in P-388 lymphocytic leukemia system at 100 mg/kg dose levels per injection; 0/6. The format is functional, Mus musculus. The method in brief:
as §1

The test system of data set [11] is P388. The data set is described as §2. The format is functional, Mus musculus. Put shortly: as §1
The source holds these as a separate data set.

The subject of data set [12] is P388. Briefly: Compound was tested for antitumor activity in P-388 lymphocytic leukemia system at 200 mg/kg dose levels per injection. It is filed as functional, organism-based. Also on record: dose 200 mg/kg. Particulars: Mus musculus. Put shortly:
as §3

For data set [13], the system named is P388. Put plainly: Antitumor activity in P-388 lymphocytic leukemia system at 25 mg/kg dose levels per injection. It is filed as functional, Mus musculus. Put shortly: as §3
The test system of data set [14] is P388. Put plainly: Antitumor activity in P-388 lymphocytic leukemia system at 25 mg/kg dose levels per injection. It is filed as functional, Mus musculus. The method in brief:
as §1

For data set [15], the system named is P388. Put plainly: Compound was tested for antitumor activity in P-388 lymphocytic leukemia system at 100 mg/kg dose levels per injection; Toxic. The format is functional, organism-based. Set-up: dose 100 mg/kg. As to conditions: Mus musculus. The method in brief: as §3
For data set [16], the system named is P388. Put plainly: Compound was tested for antitumor activity in P-388 lymphocytic leukemia system and the difference in body weight was calculated at 12.5 mg/kg dose levels per injection. It is filed as functional, Mus musculus.
Data set [17] has as its system P388. Briefly: Antitumor activity in P-388 lymphocytic leukemia system at 200 mg/kg dose levels per injection. It is filed as functional, Mus musculus. The method in brief: as §1
Data set [18] relates to P388. Briefly: Compound was tested for antitumor activity in P-388 lymphocytic leukemia system at 25 mg/kg dose levels per injection; 6/6. It is filed as functional, Mus musculus. Put shortly:
as §1

For data set [19], the system named is P388. Briefly: (§4) Antitumor activity in P-388 lymphocytic leukemia system at 100 mg/kg dose levels per injection. The format is functional, Mus musculus. The method in brief:
as §3

Data set [20] in a line: Solubility was determined; INS= less than 0.1. The format is physicochemical.
Data set [21] concerns P388. Briefly: Compound was tested for antitumor activity in P-388 lymphocytic leukemia system at 200 mg/kg dose levels per injection. The format is functional, Mus musculus. Put shortly:
as §3

The test system of data set [22] is P388. Described as §4. The format is functional, Mus musculus. The method in brief:
as §1
The source holds these as a separate data set.

Data set [23] deals with P388. Briefly: Compound was tested for antitumor activity in P-388 lymphocytic leukemia system. at 200 mg/kg dose levels per injection. The format is functional, Mus musculus. Put shortly:
as §3

Data set [24] relates to P388. Briefly: Compound was tested for antitumor activity in P-388 lymphocytic leukemia system at 25 mg/kg dose levels per injection. It is filed as functional, Mus musculus. Put shortly: as §3
For data set [25], the system named is P388. Briefly: Compound was tested for antitumor activity in P-388 lymphocytic leukemia system The difference in body weight was calculated at 12.5 mg/kg dose levels per injection. It is filed as functional, Mus musculus.
Data set [26] relates to P388. Briefly: Compound was tested for antitumor activity in P-388 lymphocytic leukemia system at 200 mg/kg dose levels per injection; 3/6. The format is functional, Mus musculus. The method in brief: as §1
Data set [27] has as its system P388. Put plainly: Compound was tested for antitumor activity in P-388 lymphocytic leukemia system at 100 mg/kg dose levels per injection; 5/6. It is filed as functional, Mus musculus. The method in brief:
as §1

For data set [28], the system named is P388. Put plainly: Compound was tested for antitumor activity in P-388 lymphocytic leukemia system at 200 mg/kg dose levels per injection; 5/6. The format is functional, Mus musculus. Put shortly:
as §1

Data set [29] deals with P388. Put plainly: Compound was tested for antitumor activity in P-388 lymphocytic leukemia system. The difference in body weight was calculated at 24.8 mg/kg dose levels per injection. The format is functional, Mus musculus.
The test system of data set [30] is P388. Put plainly: Compound was tested for antitumor activity in P-388 lymphocytic leukemia system at 41.3 mg/kg dose levels per injection; 6/6. It is filed as functional, Mus musculus. The method in brief:
as §1

The test system of data set [31] is P388. Briefly: Compound was tested for antitumor activity in P-388 lymphocytic leukemia system at 114.7 mg/kg dose levels per injection; 2/6. The format is functional, Mus musculus. Put shortly:
as §1

Data set [32] deals with P388. Put plainly: Compound was tested for antitumor activity in P-388 lymphocytic leukemia system and the difference in body weight was calculated at 114.7 mg/kg dose levels per injection. The format is functional, Mus musculus.
Data set [33] relates to P388. Briefly: Compound was tested for antitumor activity in P-388 lymphocytic leukemia system at 68.8 mg/kg dose levels per injection. The format is functional, Mus musculus. Put shortly:
as §3

The test system of data set [34] is P388. Briefly: Compound was tested for antitumor activity in P-388 lymphocytic leukemia system at 191.2 mg/kg dose levels per injection; 0/6. The format is functional, Mus musculus. Put shortly:
as §1

Data set [35] relates to P388. Put plainly: Compound was tested for antitumor activity in P-388 lymphocytic leukemia system at 24.8 mg/kg dose levels per injection; 6/6. The format is functional, Mus musculus. Put shortly: as §1
The subject of data set [36] is P388. Briefly: Compound was tested for antitumor activity in P-388 lymphocytic leukemia system at 68.8 mg/kg dose levels per injection; 6/6. The format is functional, Mus musculus. The method in brief:
as §1

In data set [37] the test system is P388. Briefly: Compound was tested for antitumor activity in P-388 lymphocytic leukemia system and the difference in body weight was calculated at 68.8 mg/kg dose levels per injection. It is filed as functional, Mus musculus.
In data set [38] the test system is P388. Put plainly: Compound was tested for antitumor activity in P-388 lymphocytic leukemia system at 24.8 mg/kg dose levels per injection. The format is functional, Mus musculus. Put shortly: as §3
For data set [39], the system named is P388. Briefly: Compound was tested for antitumor activity in P-388 lymphocytic leukemia system and the difference in body weight was calculated at 41.3 mg/kg dose levels per injection. The format is functional, Mus musculus.
The test system of data set [40] is P388. Put plainly: Compound was tested for antitumor activity in P-388 lymphocytic leukemia system at 41.3 mg/kg dose levels per injection. The format is functional, Mus musculus. The method in brief:
as §3

Values joined by “and” are separate entries in the source; they are usually repeats but may differ in a detail not shown here. Equal values may be shown once.

On to `O=C1C2C3C=CC(C2C(=O)N1CO)C1C2C(=O)N(CO)C(=O)C2C31` (centres undefined), for which the Weight difference is -8.2 g in the data set with P388 [1]; -5.6 g and -6.5 g with P388 [6]; -2.5 g and -3.3 g with P388 [9]; -0.7 g in the data set on P388 [16]. The “Survivors at day 4” value was 0 in the data set with P388 [2]; 6 with P388 [5]; 3 in the data set with P388 [8]; 0 with P388 [10]; 6 in the data set with P388 [11]; 6 in the data set on P388 [14]. Further, the T/C (usually the result in the treated group divided by that in the control group, in per cent) in the data set with P388 [3] (50 mg/kg) is 195% and 208%; in the data set with P388 [4], 105%; with P388 [12] it was “Toxic”; in the data set on P388 [13] (25 mg/kg) it was 140% and 157%; in the data set on P388 [15], “Toxic”. For the same compound, the Solubility in data set [7] was 0.8%.
Turning to `CC12C=CC(C)(C3C(=O)NC(=O)C31)C1C3C(=O)NC(=O)C3C12` (centres undefined), the “Survivors at day 4” value in the data set on P388 [17], in the data set with P388 [18], with P388 [22] and with P388 [11] was 6 each time. The T/C in the data set with P388 [19] is 109%; with P388 [3], 108%; with P388 [23] it was 97%; in the data set with P388 [13] it was 103%. Moreover, the Weight difference with P388 [19] is listed as -4.8 g; in the data set on P388 [21], -6.1 g; in the data set with P388 [3], -3.7 g; in the data set with P388 [24] it was -1.5 g. Further, the Solubility entry in data set [20] is on record as “Insoluble”.
Consider `O=C1NC(=O)C2C3C=CC(C12)C1C2C(=O)NC(=O)C2C31` (centres undefined), for which the Weight difference with P388 [25] was 0.2 g; in the data set with P388 [19] it was -3.4 g; in the data set on P388 [21] (200 mg/kg) it was -7.3 g and -3.1 g; with P388 [3] (50 mg/kg), -2.2 g and -2 g. Further, the “Survivors at day 4” value in the data set on P388 [18] worked out at 6; with P388 [26] it was 3; with P388 [27], 5; in the data set with P388 [22], 6; in the data set on P388 [5], 6; with P388 [11] it was 6. In the data set with P388 [28], the “Survivors at day 4” value was 5. For the same compound, the T/C was 94% in the data set on P388 [19]; 177% with P388 [19] (100 mg/kg); 172% and 168% in the data set on P388 [3] (50 mg/kg); 119% in the data set with P388 [4]; “Toxic” in the data set on P388 [12]; 149% and 142% with P388 [13] (25 mg/kg). Moreover, the Solubility result in [20] was “Insoluble”.
Take `CN1CCN(CN2C(=O)C3C4C=CC(C3C2=O)C2C3C(=O)N(CN5CCN(C)CC5)C(=O)C3C42)CC1.Cl` (centres undefined): the Weight difference is 1.2 g with P388 [29], -5.9 g in the data set on P388 [32], -4.6 g in the data set with P388 [37] and -1.8 g in the data set with P388 [39]. Also, the “Survivors at day 4” value is recorded as 6 in the data set on P388 [30]; 2 in the data set on P388 [31]; 0 in the data set with P388 [34]; 6 with P388 [35]; 6 in the data set on P388 [36]. Also, the T/C in the data set on P388 [33] turned out to be 172%; in the data set with P388 [38] it was 113%; with P388 [40], 130%.
